This is an account of results in ChEMBL document CHEMBL1122821, “Synthesis and some pharmacological properties of 18 potent O-alkyltyrosine-substituted antagonists of the vasopressor responses to arginine-vasopressin” (J Med Chem, 1985).

Starred links: 1 amine or outer side, 2 acyl side, 3 side chain; linkers in the order of their positions; H or OH if unused. Positions of bridges follow the written chain, without caps; N, C: chain ends. Non-standard residues stand in square brackets, D forms with d. Residues, ends and D or L forms follow the SMILES beside them. X2 = O=C(CC1(S[*:2])CCCCC1)[*:1]

For experiment [1], the system named is Rattus norvegicus. In words: In vivo antidiuretic activity in rats under ethanol anesthesia. Type of experiment: functional, Urine. The method in brief:
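Rats under ethanol anesthesia, with the USP posterior pituitary reference standard as reference. Agonistic activity is expressed in units per milligram.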

Experiment [2] is filed under the species Rattus norvegicus. The experiment can be described thus: In vitro anti-oxytocic potency was evaluated in the presence of 0.5 mM of Mg2+. Type of experiment: functional. The settings on record: read-out: pA2 (converted). The method in brief: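 Isolated rat uterus in medium containing 0.5 mM Mg2+. USP posterior pituitary reference standard used as agonist. In vitro pA2 values were derived as in Bankowski et al.; means ± SE.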

Experiment [3] concerns Rattus norvegicus. In words: In vivo anti-vasopressor activity measured as the negative logarithm of the effective dose / the estimated volume of distribution (67 mL/kg). The experiment is classed as ADME, organism-based. The settings on record: read-out: pA2 (converted). The method in brief: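 Rats treated with phenoxybenzamine under urethane anesthesia. Pressor responses to the USP posterior pituitary standard were given intravenously. Effective dose (nmol/kg) was interpolated on a log scale; means ± SE of at least four estimates. pA2 = −log(effective dose / 67 mL/kg).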

Experiment [4] is filed under the species Rattus norvegicus. The experiment can be described thus: In vitro anti-oxytocic potency was evaluated in the absence of Mg2+. The note with it: read-out: pA2 (converted). Type of experiment: functional. The gist of the method: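 Isolated rat uterus in medium containing no Mg2+. USP posterior pituitary reference standard used as agonist. In vitro pA2 values were derived as in Bankowski et al.; means ± SE.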

Experiment [5] is filed under the species Rattus norvegicus. In words: Antidiuretic activity was evaluated for the compound in rats under ethanol anesthesia; antagonist. The experiment is classed as functional, Urine. The gist of the method:
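Rats under ethanol anesthesia, with USP posterior pituitary reference standard as agonist. Each peptide was given at a high and a low dose, bracketing the dose that cuts the response to 2x units of agonist to the 1x-unit response. Effective dose (nmol/kg) was interpolated on a log scale. In vivo pA2 = −log(effective dose / 67 mL/kg). Means ± SE of at least four estimates.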

Take `COc1ccc(C[C@@H]2NC(=O)CC3(CCCCC3)SSC[C@@H](C(=O)N3CCC[C@H]3C(=O)N[C@H](CCCN=C(N)N)C(=O)NCC(N)=O)NC(=O)[C@H](CC(N)=O)NC(=O)[C@H](CCC(N)=O)NC(=O)[C@H](Cc3ccccc3)NC2=O)cc1`: the Activity in the experiment on Rattus norvegicus [1] turned out to be 0.31 units/mg. In addition, the Kb in the experiment listed under Rattus norvegicus [2] was 57.5 nM; in the experiment with Rattus norvegicus [3], 2.4 nM; in the experiment listed under Rattus norvegicus [4], 7.41 nM.
Compound `CCOc1ccc(C[C@@H]2NC(=O)CC3(CCCCC3)SSC[C@@H](C(=O)N3CCC[C@H]3C(=O)N[C@@H](CCCN=C(N)N)C(=O)NCC(N)=O)NC(=O)[C@H](CC(N)=O)NC(=O)[C@H](C(C)C)NC(=O)[C@H](Cc3ccccc3)NC2=O)cc1` (Y(Et)FVNCPRG-NH2; linker N-5 via X2) displayed an Activity in the experiment filed under Rattus norvegicus [5] of 7.1 mg. The Kb in the experiment listed under Rattus norvegicus [2] is 87.1 nM; in the experiment filed under Rattus norvegicus [4], 9.55 nM.
`CCOc1ccc(C[C@@H]2NC(=O)CC3(CCCCC3)SSC[C@@H](C(=O)N3CCC[C@H]3C(=O)N[C@H](CCCN=C(N)N)C(=O)NCC(N)=O)NC(=O)[C@H](CC(N)=O)NC(=O)[C@H](C(C)C)NC(=O)[C@H](Cc3ccccc3)NC2=O)cc1` (Y(Et)FVNCP[dR]G-NH2; linker N-5 via X2): the Activity in the experiment filed under Rattus norvegicus [5] was determined as 7.57 mg. In addition, the Kb in the experiment with Rattus norvegicus [3] is 6.92 nM.
In the experiment with Rattus norvegicus [1], `COc1ccc(C[C@@H]2NC(=O)CC3(CCCCC3)SSC[C@@H](C(=O)N3CCC[C@H]3C(=O)NC(CCCN=C(N)N)C(=O)NCC(N)=O)NC(=O)[C@H](CC(N)=O)NC(=O)[C@H](CCC(N)=O)NC(=O)[C@H](Cc3ccccc3)NC2=O)cc1` (stereo in doubt) registered an Activity of 0.23 units/mg. The Kb in the experiment listed under Rattus norvegicus [2] is 15.5 nM; in the experiment on Rattus norvegicus [3] it was 3.89 nM; in the experiment listed under Rattus norvegicus [4] it was 28.2 nM.
The matching figures for `COc1ccc(C[C@@H]2NC(=O)CC(C)(C)SSC[C@@H](C(=O)N3CCC[C@H]3C(=O)NC(CCCN=C(N)N)C(=O)NCC(N)=O)NC(=O)[C@H](CC(N)=O)NC(=O)[C@H](CCC(N)=O)NC(=O)[C@H](Cc3ccccc3)NC2=O)cc1` (stereo in doubt): 0.46 units/mg, 43.7 nM, 4.9 nM and 17 nM.
